Calls of active or inactive are those of the source.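 How the source made its calls, unless noted: active means NADPH fluorescence slope more negative than the mean of all samples by about 3 SD, 99.7% confidence; inactive means the rest.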
What was measured:
[1] = inhibitors of TNFa-induced NFkB p65 translocation, primary screen, imaging, HUVEC, MLSMR starter and 10KST1 sets (AID 438;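 active means inhibition above 20% together with a positive visual image hit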;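 further: compound added about 3h40 before a 20 min TNFalpha stimulation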;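 on inhibition: signal is the nuclear over cytoplasmic p65 intensity ratio per well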); settings: HUVEC TNFa-induced p65 nuclear translocation; cell count: measured here: nuclei count (cytotoxicity indicator), at 2.08 µM; inhibition: at 2 µM, stronger effect = higher value, 0% TNFa-plus-vehicle, 100% no-TNFa wells
[2] = endothelial E-selectin expression blockers – imaging, HUVEC, immunofluorescence, MLSMR starter and 10KST1 sets, primary screen (AID 487;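 active means visually confirmed hit in the image check and inhibition above 20%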;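 on inhibition: signal is fraction of cell area covered by stained E-selectin grains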;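 on nuclei count: 100% = median nuclei count of all wells on the same plate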); settings: HUVEC TNFalpha-induced E-selectin immunofluorescence imaging, at 2 µM; inhibition: stronger effect = higher value; nuclei count: measured here: cell number, toxicity
[3] = Primary imaging screen for DUSP6 inhibitors that restore phospho-Erk in transfected HeLa cells, chemical complementation (AID 609;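 active means compounds giving at least 50% inhibition in the cell-based MKP-3 phosphatase rescue imaging test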;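 on inhibition: phospho-Erk level distribution per well compared with pooled transfected vehicle control wells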); settings: HeLa MKP-3 transfected, phospho-Erk imaging KS statistic, at 10 µM, cells stimulated with TPA for 15 min
[4] = target: Dual specificity protein phosphatase 6 (Homo sapiens) (UniProt Q16828); assay: as above; settings: HeLa MKP-3 transfected, phospho-Erk imaging KS statistic; at 10 µM; stronger effect = higher value; cells stimulated with TPA for 15 min
[5] = target: Voltage-gated potassium channel subunit beta-2 (Rattus norvegicus) (UniProt P62483); assay: inhibitors of rat Kvbeta2 reductase activity – biochemical, NADPH fluorescence, primary screen (AID 622;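 active means fluorescence slope higher than the sample average by over 3 SD, cut at about -0.22 in these data, passing the limit was not always enough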;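 further: slope of raw intensity against log time taken from 70 to 1610 s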); settings: recombinant KvBeta, 4-cyanobenzaldehyde reduction, at 10 µM, stronger effect = higher value
[6] = target: Voltage-gated potassium channel subunit beta-2 (Rattus norvegicus) (UniProt P62483); assay: enhancers of rat Kvbeta2 NADPH turnover – biochemical, NADPH fluorescence, primary screen (AID 623); settings: Recombinant KvBeta, NADPH fluorescence decrease slope, 10 min; at 10 µM; stronger effect = lower value;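 further: fluorescence intensity change per second fitted from 20 to 320 s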
[7] = target: Alpha-2C adrenergic receptor (Homo sapiens) (UniProt P18825); assay: compounds altering alpha2C-coupled GIRK flux – cell-based, HEK293 alpha2C/GIRK1/2, thallium flux, primary screen (AID 624;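 active means fluorescence slope after compound addition differing from the mean of all screened samples at 99.7% confidence, in either direction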;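 further: slope of fluorescence ratio to pre-addition baseline per second over 15 to 24 s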); settings: thallium flux BTC fluorescence, at 10 µM, actives lie on both sides
[8] = inhibitors of larval lipid processing in zebrafish, primary screen, whole organism, PED6 fluorescence, gall bladder and intestine (AID 686;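 active means a full or partial loss of lipid-probe fluorescence in the fish gall bladder, intestine or both, judged by eye; inactive means no fluorescence loss, or compound toxic to the fish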;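 further: larvae 5 to 7 days old with five fish per well; signal comes from phospholipase A2 cleavage of quenched PED6 carried via bile; overnight exposure to compound and PED6 before scoring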); settings: Zebrafish larvae PED6 lipid processing, fluorescence scoring; screened at 20 µM (by protocol)
How it was run: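 System: live zebrafish larvae aged 5-7 days, whole organism; measure: graded gall bladder and intestinal fluorescence inhibition per well; incubation: overnight exposure; reagent: ingested quenched lipid PED6 at 100 nM; signal: By-eye fluorescence microscopy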

[9] = loss of swimming-algae plug formation – whole organism, Chlamydomonas reinhardtii, WT vs cilia-less mutant, absorbance, 96-well, primary screen (AID 463189;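 active means inhibition at or above 50% relative to wild type and mutant plate controls; inactive means inhibition below 50%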;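 further: 0% = wild type cc124 cells in DMSO and 100% = ciliumless bld1 mutant cells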); settings: Chlamydomonas reinhardtii gravitaxis, OD600 absorbance, 2 days; at 10 µM; stronger effect = higher value
[10] = measured here: cell density z-score
[11] = measured here: nuclear c-Myc green intensity z-score
[12] = measured here: nuclear pErk red intensity z-score, stronger effect = higher value

Voltage-gated potassium channel subunit beta-2 (Rattus norvegicus), sequence (P62483 whole entry, looked up): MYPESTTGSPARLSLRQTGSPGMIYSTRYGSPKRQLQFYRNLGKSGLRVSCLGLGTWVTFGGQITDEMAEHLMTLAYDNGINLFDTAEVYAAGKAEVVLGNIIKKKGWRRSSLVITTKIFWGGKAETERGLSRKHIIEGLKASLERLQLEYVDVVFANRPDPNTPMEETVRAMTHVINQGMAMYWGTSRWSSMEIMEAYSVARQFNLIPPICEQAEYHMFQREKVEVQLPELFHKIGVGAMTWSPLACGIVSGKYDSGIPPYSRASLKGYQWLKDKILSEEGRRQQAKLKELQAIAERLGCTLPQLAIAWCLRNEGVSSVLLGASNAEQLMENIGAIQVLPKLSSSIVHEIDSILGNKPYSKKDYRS
Dual specificity protein phosphatase 6 (Homo sapiens), sequence (Q16828 whole entry, looked up): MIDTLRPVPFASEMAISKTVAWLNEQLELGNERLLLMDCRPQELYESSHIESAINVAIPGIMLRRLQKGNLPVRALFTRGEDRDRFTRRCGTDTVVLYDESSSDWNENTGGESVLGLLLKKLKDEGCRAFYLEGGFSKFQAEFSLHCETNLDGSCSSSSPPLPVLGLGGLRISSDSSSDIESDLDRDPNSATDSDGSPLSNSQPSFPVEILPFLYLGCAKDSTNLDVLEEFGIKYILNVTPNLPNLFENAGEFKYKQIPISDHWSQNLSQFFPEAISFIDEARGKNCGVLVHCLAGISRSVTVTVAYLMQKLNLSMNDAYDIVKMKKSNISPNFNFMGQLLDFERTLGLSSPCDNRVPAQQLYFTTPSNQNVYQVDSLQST
Alpha-2C adrenergic receptor (Homo sapiens), sequence (P18825 whole entry, looked up): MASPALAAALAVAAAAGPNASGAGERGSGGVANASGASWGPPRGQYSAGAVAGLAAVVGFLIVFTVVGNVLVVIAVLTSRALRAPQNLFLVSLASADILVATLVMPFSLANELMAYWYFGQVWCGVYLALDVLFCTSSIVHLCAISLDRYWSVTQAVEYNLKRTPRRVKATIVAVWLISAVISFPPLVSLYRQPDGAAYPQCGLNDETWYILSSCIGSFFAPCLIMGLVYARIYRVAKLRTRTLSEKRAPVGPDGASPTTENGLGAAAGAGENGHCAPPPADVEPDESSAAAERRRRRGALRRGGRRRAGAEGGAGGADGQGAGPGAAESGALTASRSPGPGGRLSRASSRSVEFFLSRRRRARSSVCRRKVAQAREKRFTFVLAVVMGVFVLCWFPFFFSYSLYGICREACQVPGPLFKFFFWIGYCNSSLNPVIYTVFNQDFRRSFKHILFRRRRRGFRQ

| SMILES | cell count [1] | inhibition [1] | inhibition [2] | nuclei count [2] | z-score [3, 10] | z-score [3, 11] | z-score [3, 12] | inhibition [4] | fluorescence slope [5] | NADPH fluorescence slope [6] | slope [7] | outcome [8] | inhibition [9] |
| --- | --- | --- | --- | --- | --- | --- | --- | --- | --- | --- | --- | --- | --- |
| C=CCn1cnc2c(c1=O)c1nc3ccccc3nc1n2-c1ccc(Cl)cc1 | 479 | -0.2% (inactive) | -57.8% (inactive) | 97.9% | 0.198 | -0.115 | -0.677 | 3.5% (inactive) | -0.489 (inactive) | -1.8e-05 (inactive) | 0.00468 (inactive) | inactive | 22.7% (inactive) |
| Cc1cc(C)cc(CC2CC(=O)N(c3cc(C)on3)C2=O)c1 (stereo unspecified) | 491 | -7% (inactive) | -80.4% (inactive) | 132% | -0.204 | -0.209 | 1.15 | 3.66% (inactive) | -0.517 (inactive) | -6.6e-05 (inactive) | 0.00547 (inactive) | inactive | 2.69% (inactive) |
| CCN(CC)CCNC(=O)c1ccccc1N | 521 | -17.4% (inactive) | -314% (inactive) | 187% | 0.845 | 0.248 | 0.636 | -8.95% (inactive) | -0.463 (inactive) | -0.000132 (inactive) | 0.00488 (inactive) | inactive | -5.26% (inactive) |
| Cc1[nH]nc2cn[nH]c12 | 531 | -7.3% (inactive) | -92.8% (inactive) | 130% | -0.515 | 1.09 | 1.21 | -5.89% (inactive) | -0.526 (inactive) | -5.7e-05 (inactive) | 0.00413 (inactive) | inactive | 4.67% (inactive) |
| CC(C)Oc1ccc(C(=O)CCN2CCCCC2)cc1 | 457 | 6.5% (inactive) | -349% (inactive) | 163% | 0.309 | -0.269 | -0.0861 | -10.6% (inactive) | -0.258 (inactive) | 2.6e-05 (inactive) | 0.00524 (inactive) | inactive | 139% (active) |
| COC(=O)CC1=C(C(=O)OC)C(c2ccncc2)C(C#N)=C(N)O1 (stereo unspecified) | 492 | -3.8% (inactive) | -58.7% (inactive) | 157% | 1.74 | -0.108 | -0.84 | 16.8% (inactive) | -0.366 (inactive) | 1e-05 (inactive) | 0.00477 (inactive) | inactive | 24.5% (inactive) |
| OC1(c2cccc(C(F)(F)F)c2)CCN(c2ncnc3c2[nH]c2ccccc23)CC1 | 447 | -2.9% (inactive) | -95% (inactive) | 165% | -0.506 | 1.11 | -2.96 | 34.7% (inactive) | -0.454 (inactive) | -5.6e-05 (inactive) | 0.0037 (inactive) | inactive | 19.3% (inactive) |
| Cc1nn(-c2cccc(Cl)c2)c2c1C(c1ccncc1)C(C#N)=C(N)O2 (stereo unspecified) | 374 | -13.7% (inactive) | -56% (inactive) | 98.8% | -2.16 | -0.307 | -1.54 | 2.46% (inactive) | -0.382 (inactive) | 4.7e-05 (inactive) | 0.00526 (inactive) | inactive | -1.15% (inactive) |
| COc1ccc(CCn2c(C)ccc2C)cc1OC | 476 | -5.7% (inactive) | -58.3% (inactive) | 112% | -0.324 | 0.735 | -0.301 | 3.66% (inactive) | -0.488 (inactive) | -8e-05 (inactive) | 0.00401 (inactive) | inactive | -7.78% (inactive) |
| Cc1ccc2[nH]c3c(N4CCN(Cc5ccccc5)CC4)ncnc3c2c1 | 328 | -7.3% (inactive) | -11.9% (inactive) | 148% | 0.594 | 0.553 | -0.309 | 10.5% (inactive) | -0.403 (inactive) | -0.000135 (inactive) | 0.00442 (inactive) | inactive; toxic | 38.4% (inactive) |
| CNc1ccccc1-c1nc2ccccc2n(C)c1=O | 545 | 1.8% (inactive) | -41.8% (inactive) | 154% | 0.495 | -0.326 | 0.207 | 14% (inactive) | -0.488 (inactive) | -7.9e-05 (inactive) | 0.00346 (inactive) | active; weak signal in gallbladder and intestine | 16% (inactive) |
| COCc1[nH]nc2c1C(c1ccnc3ccccc13)C(C#N)=C(N)O2 (stereo unspecified) | 589 | -5% (inactive) | 26.1% (inactive) | 102% | 0.598 | -2.1 | -0.301 | 29.9% (inactive) | -0.519 (inactive) | -1.8e-05 (inactive) | 0.00587 (inactive) | inactive | 15.7% (inactive) |
| CCc1ccc2c(c1)C(C)=CC(C)(C)N2 | 622 | -14.1% (inactive) | -3.3% (inactive) | 176% | -1.35 | -0.276 | 0.835 | -13.3% (inactive) | -0.431 (inactive) | -6.9e-05 (inactive) | 0.00542 (inactive) | inactive | 5.82% (inactive) |
| COc1ccc(C2C(C#N)=C(SC)NC3=C2C(=O)CC(C)(C)C3)cc1 (stereo unspecified) | 369 | -8.9% (inactive) | -30.1% (inactive) | 156% | 1.03 | -0.788 | 1.1 | -12.6% (inactive) | -0.411 (inactive) | -9.7e-05 (inactive) | 0.00455 (inactive) | inactive | 27.3% (inactive) |
| O=C(NCc1ccccc1)c1ccc(=O)[nH]n1 | 328 | -0.3% (inactive) | -132% (inactive) | 98.8% | -0.814 | 0.951 | -1.98 | 11.3% (inactive) | -0.456 (inactive) | -0.00047 (inactive) | 0.00499 (inactive) | inactive; toxic | -6.14% (inactive) |
| Cc1cc(C)n(C(=O)CN2C(=O)CCC2=O)n1 | 406 | -19% (inactive) | -169% (inactive) | 155% | -0.373 | -0.831 | -0.956 | -5.62% (inactive) | -0.249 (inactive) | 1.9e-05 (inactive) | 0.00506 (inactive) | inactive | 17.3% (inactive) |
| COC(=O)c1cc(OC)c(OC)cc1N | 358 | -11.5% (inactive) | 9.3% (inactive) | 135% | 0.282 | 0.254 | 0.0446 | -12.3% (inactive) | -0.385 (inactive) | -0.000132 (inactive) | 0.00592 (inactive) | inactive | -2.54% (inactive) |
| COCc1[nH]nc2c1C(c1ccccc1OC)C(C#N)=C(N)O2 (stereo unspecified) | 633 | -4.1% (inactive) | 27.6% (inactive) | 101% | 0.246 | 0.997 | -0.624 | -7.28% (inactive) | -0.488 (inactive) | -1.1e-05 (inactive) | 0.00544 (inactive) | inactive | 31.9% (inactive) |
| CCCC(=O)N1CCN(c2nc(CC(C)C)c3c(c2C#N)CCC3)CC1 | 529 | -8.3% (inactive) | -117% (inactive) | 130% | -0.247 | 0.583 | 0.103 | -5.26% (inactive) | -0.5 (inactive) | -1.9e-05 (inactive) | 0.00433 (inactive) | inactive | -3.24% (inactive) |
| CCCOc1ccc(/C(O)=C2/C(=O)C(=O)N(CCCN3CCOCC3)C2c2ccncc2)cc1 (stereo unspecified) | 398 | -0.5% (inactive) | -151% (inactive) | 145% | 0.781 | 0.803 | -0.95 | -8.27% (inactive) | -0.341 (inactive) | -1.2e-05 (inactive) | 0.0051 (inactive) | inactive | 0.312% (inactive) |
| Cc1ccc(S(=O)(=O)/C(C#N)=C/c2c(N3CCN(C)CC3)nc3c(C)cccn3c2=O)cc1 | 485 | 3.3% (inactive) | 20% (inactive) | 160% | -0.459 | 0.434 | 1.14 | 20.3% (inactive) | -0.382 (inactive) | -4.1e-05 (inactive) | 0.00164 (active) | inactive | -7.2% (inactive) |
| Cn1c(=O)oc2cc(C(=O)c3ccccc3)ccc21 | 442 | -7.7% (inactive) | -42.8% (inactive) | 177% | 0.0253 | -0.374 | -0.71 | 1.04% (inactive) | -0.332 (inactive) | -3.5e-05 (inactive) | 0.00473 (inactive) | inactive | -6.29% (inactive) |
| COc1ccc(C2=CC(c3cccc(OC)c3)n3nnnc3N2)cc1 (stereo unspecified) | 539 | -14.8% (inactive) | -119% (inactive) | 145% | 2.98 | -1.71 | -0.495 | 13.7% (inactive) | -0.474 (inactive) | -6.4e-05 (inactive) | 0.00383 (inactive) | inactive | 6.7% (inactive) |
| Clc1ccccc1-c1nn2c(-c3ccccn3)nnc2s1 | 603 | -6.7% (inactive) | -82.4% (inactive) | 167% | 0.327 | 0.132 | -0.483 | -0.674% (inactive) | -0.404 (inactive) | -0.000155 (inactive) | 0.00777 (inactive) | inactive | 48.8% (inactive) |
| COc1ccc(-c2cc(=O)[nH]c(=O)[nH]2)cc1 | 636 | -16% (inactive) | -269% (inactive) | 186% | -0.456 | 0.584 | 0.91 | 3.66% (inactive) | -0.466 (inactive) | -0.000273 (inactive) | 0.00552 (inactive) | inactive | -6.46% (inactive) |
| N/C(CCN1CCCCC1)=N/O | 582 | -29.9% (inactive) | 25.5% (inactive) | 169% | 0.685 | -0.291 | -0.968 | -4.27% (inactive) | -0.418 (inactive) | -9.2e-06 (inactive) | 0.00552 (inactive) | inactive | 12.2% (inactive) |
| COc1ccccc1Cn1c2nc3ccccc3nc2c2c(=O)n(CC(C)C)cnc21 | 340 | -7.7% (inactive) | -28.2% (inactive) | 148% | 0.356 | -0.852 | -0.477 | -8.59% (inactive) | -0.425 (inactive) | -0.000144 (inactive) | 0.00898 (inactive) | inactive | 6.68% (inactive) |
